Activity calls are given as the source filed them. No cut-off for these calls is given here.
Experiments:
[1] = species: Rattus norvegicus; experiment: Selectivity index, ratio of IC50 for rat kidney ALR1 to IC50 for rat lenses ALR2
[2] = target: Aldo-keto reductase family 1 member A1 (Rattus norvegicus, UniProt P51635); experiment: Inhibition of rat kidney ALR1 using sodium D-glucuronate as substrate preincubated for 10 mins followed by substrate addition measured for 4 mins
Summary of the method: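 ALR1 assay run at 37 °C in 1 mL containing 0.12 mM NADPH, 0.1 M sodium phosphate pH 7.2 and enzyme extract. The mixture was preincubated 10 min, then 20 mM sodium D-glucuronate was added and the reaction monitored for 4 min. The nonenzymatic NADPH oxidation rate without substrate was subtracted. Triplicates at ≥3 concentrations in the 20–80% inhibition range were used to build dose-response curves for IC50.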

[3] = target: Aldo-keto reductase family 1 member B1 (Rattus norvegicus, UniProt P07943); experiment: Inhibition of rat lenses ALR2 using DL-glyceraldehyde as substrate preincubated for 10 mins followed by substrate addition measured for 4 mins
Summary of the method: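 ALR2 assay run at 30 °C in 1 mL containing 0.10 mM NADPH, 0.1 M sodium phosphate pH 6.2 and enzyme extract. The mixture was preincubated 10 min, then 10 mM DL-glyceraldehyde was added and NADPH oxidation followed for 4 min. Compounds were in DMSO diluted with water. Substrate-free blank rates were subtracted.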

[4] = Antidiabetic activity in STZ-induced diabetic Sprague-Dawley rat model assessed as aldose reductase activity at 50 uM//kg, po administered for 8 weeks (reference value: 44.66 +/- 2.7 U); assay type: functional, organism-based
Summary of the method: (§1)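 Diabetes was induced in rats by a single i.p. injection of streptozotocin, 35 mg/kg in 0.1 M citrate buffer pH 4.5. Animals with fasting blood glucose >150 mg/dl at 72 h were included. Treatment was given p.o. daily for 8 weeks as a suspension in 2% Tween 80 in saline. Diabetic controls received vehicle only. Lenses were dissected at sacrifice after 8 weeks.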

[5] = Antidiabetic activity in STZ-induced diabetic Sprague-Dawley rat model assessed as aldose reductase activity at 5 uM//kg, po administered for 8 weeks (reference value: 44.66 +/- 2.7 U); assay type: functional, organism-based; summary of the method: as §1
[6] = Antidiabetic activity in STZ-induced diabetic Sprague-Dawley rat model assessed as decrease in fructose level in lenses at 5 to 50 uM/kg, po administered for 8 weeks; assay type: functional, organism-based; summary of the method: as §1
[7] = Antidiabetic activity in STZ-induced diabetic Sprague-Dawley rat model assessed as blood glucose level at 5 uM/kg, po administered for 8 weeks measured every week during compound dosing (reference value: 261.53 +/- 53 mg/dl); assay type: functional, organism-based; summary of the method: as §1
[8] = system: Rattus norvegicus; experiment: Antidiabetic activity in po dosed STZ-induced diabetic Sprague-Dawley rat model assessed as decrease in aldose reductase activity administered for 8 weeks; assay type: functional, organism-based; summary of the method: as §1
[9] = Antidiabetic activity in STZ-induced diabetic Sprague-Dawley rat model assessed as blood glucose level at 50 uM/kg, po administered for 8 weeks measured every week during compound dosing (reference value: 261.53 +/- 53 mg/dl); assay type: functional, organism-based; summary of the method: as §1
[10] = Antidiabetic activity in STZ-induced diabetic Sprague-Dawley rat model assessed as effect on body weight at 50 uM/kg, po administered for 8 weeks (reference value: 186 +/- 6.91 g); assay type: functional, organism-based; summary of the method: as §1
[11] = Antidiabetic activity in STZ-induced diabetic Sprague-Dawley rat model assessed as effect on body weight at 5 uM/kg, po administered for 8 weeks (reference value: 186 +/- 6.91 g); assay type: functional, organism-based; summary of the method: as §1
[12] = Antidiabetic activity in STZ-induced diabetic Sprague-Dawley rat model assessed as decrease in sorbitol level in lenses at 5 to 50 uM/kg, po administered for 8 weeks; assay type: functional, organism-based; summary of the method: as §1
[13] = Antidiabetic activity in STZ-induced diabetic Sprague-Dawley rat model assessed as delay in progression of cataract at 5 to 50 uM/kg, po administered for 8 weeks measured every week during compound dosing by slit-lamp microscopy; assay type: functional, organism-based; summary of the method: as §1

Aldo-keto reductase family 1 member A1, sequence (P51635 whole entry, looked up): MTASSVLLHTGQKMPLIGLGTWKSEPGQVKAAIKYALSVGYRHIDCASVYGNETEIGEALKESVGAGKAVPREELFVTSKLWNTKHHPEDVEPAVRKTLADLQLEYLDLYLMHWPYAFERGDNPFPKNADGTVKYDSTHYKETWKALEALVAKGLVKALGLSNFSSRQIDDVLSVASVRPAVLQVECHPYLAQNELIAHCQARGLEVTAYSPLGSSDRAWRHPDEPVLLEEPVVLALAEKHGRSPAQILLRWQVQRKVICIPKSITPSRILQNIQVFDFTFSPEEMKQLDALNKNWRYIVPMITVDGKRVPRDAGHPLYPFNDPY

| Ratio IC50 [1] | IC50 [2] [nM] | IC50 [3] [nM] | SMILES | further results |
| --- | --- | --- | --- | --- |
| 1.55 | 5720 | 3670 | O=C(C1=Cc2ccccc2OC1)N1CCC[C@H]1c1ncc(-c2ccccc2)[nH]1 |  |
| 4.42 | 3410 | 771 | COc1cccc2c1OCC(C(=O)N[C@H](c1ncc(-c3ccc(Br)cc3)[nH]1)C(C)C)=C2 |  |
| 11.5 | 3880 | 337 | O=C(C1=Cc2ccccc2OC1)N1CCC[C@H]1c1ncc(-c2ccc(Cl)cc2)[nH]1 |  |
| 10.3 | 2280 | 220 | CC(C)[C@H](NC(=O)C1=Cc2ccccc2OC1)c1ncc(-c2ccc(Br)cc2)[nH]1 |  |
| 4.38 | 1840 | 420 | O=C(NCc1ncc(-c2ccc(F)cc2)[nH]1)C1=Cc2ccccc2OC1 |  |
| 22.2 | 1440 | 65 | COc1cccc2c1OCC(C(=O)NCc1ncc(-c3ccc(Cl)cc3)[nH]1)=C2 |  |
| 2.48 | 5190 | 2120 | O=C(NCc1ncc(-c2ccccc2)[nH]1)C1=Cc2ccccc2OC1 |  |
| 4.61 | 3380 | 732 | O=C(NCc1ncc(-c2ccc(Br)cc2)[nH]1)C1=Cc2ccccc2OC1 |  |
| 2.19 | 9410 | 4290 | CC(C)[C@H](NC(=O)C1=Cc2ccccc2OC1)c1ncc(-c2ccccc2)[nH]1 |  |
| 10.9 | 2430 | 222 | O=C(C1=Cc2ccccc2OC1)N1CCC[C@H]1c1ncc(-c2cccnc2)[nH]1 |  |
| 1.66 | 1210 | 731 | COc1cccc2c1OCC(C(=O)NCc1ncc(-c3ccccc3)[nH]1)=C2 |  |
| 17.1 | 1560 | 91 | COc1cccc2c1OCC(C(=O)NCc1ncc(-c3ccc(Br)cc3)[nH]1)=C2 |  |
| 1.45 | 1310 | 899 | COc1ccc(-c2cnc(CNC(=O)C3=Cc4cccc(OC)c4OC3)[nH]2)cc1 |  |
|  |  |  | O=C1NC(=O)[C@@]2(CCOc3ccc(F)cc32)N1 | Activity [4]: 39 U |
| 9.22 | 2540 | 275 | COc1ccc(-c2cnc(CNC(=O)C3=Cc4ccccc4OC3)[nH]2)cc1 |  |
| 22.8 | 1620 | 71 | COc1cccc2c1OCC(C(=O)NCc1ncc(-c3ccc(F)cc3)[nH]1)=C2 |  |
| 110 | 3420 | 31 | COc1cccc2c1OCC(C(=O)N1CCC[C@H]1c1ncc(-c3ccc(Cl)cc3)[nH]1)=C2 | Activity [5]: 41.3 U; Activity [6]: Active; Activity [7]: 139 mg/dL; Activity [8]: Dose-dependent effect; Activity [9]: 130 mg/dL; Activity [10]: 320 g; Activity [4]: 39.5 U; Activity [11]: 309 g; Activity [12]: Active; Activity [13]: Active |
| 0.596 | 1830 | 3070 | COc1cccc2c1OCC(C(=O)N1CCC[C@H]1c1ncc(-c3ccccc3)[nH]1)=C2 |  |
| 21.2 | 2420 | 114 | O=C(NCc1ncc(-c2ccc(Cl)cc2)[nH]1)C1=Cc2ccccc2OC1 |  |
| 9.71 | 1420 | 146 | COc1cccc2c1OCC(C(=O)N1CCC[C@H]1c1ncc(-c3cccnc3)[nH]1)=C2 |  |
|  |  |  | NC(=O)[C@@H]1C[C@]2(NC(=O)NC2=O)c2cc(F)ccc2O1 | Activity [4]: 36.3 U |
| 4.87 | 4870 | 1000 | COc1cccc2c1OCC(C(=O)N[C@H](c1ncc(-c3ccccc3)[nH]1)C(C)C)=C2 |  |

Reference: ChEMBL document CHEMBL3875167, “Design and synthesis of chiral 2H-chromene-N-imidazolo-amino acid conjugates as aldose reductase inhibitors” (Eur J Med Chem, 2016)
